Paper PMC9064050 (RSC Advances, 2019)
Converted amounts (≈) assume the structure as drawn.

Experiments:
EB–DNA [1] = conditions: at the concentration of 50 μM EB; cited from earlier work
Mucor indicus = assay: Kirby–Bauer agar disc diffusion; type: cell-based; conditions: for inhibition%: eqn (20)
How it was run: (§1)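 Kirby–Bauer disc diffusion on Mueller–Hinton agar (pH 7.2, autoclaved 121 °C for 15 min, ~4 mm deep, held 2–8 °C for 24 h). Plates spread with 24 h cultures. 6 mm discs loaded with 20 μL of 100 μM test compound. Bacteria incubated at 37 °C for 48 h; fungi at 22 °C for 7 days. Clear-zone diameter measured by ruler; % inhibition by eqn (20) against 6 mm control.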

CT-DNA [2] = assay: Nuclease activity by gel electrophoresis in presence of H2O2; type: biochemical; conditions: CT-DNA + H2O2, agarose gel
How it was run: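 Chemical nuclease assay: CT-DNA with test compound plus H2O2 in Tris–HCl buffer, pH 7.2. Products run on agar gel electrophoresis and imaged under a UV transilluminator. Band migration compared with a DNA + H2O2 control.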

Escherichia coli = assay: Kirby–Bauer agar disc diffusion; type: cell-based; conditions: for inhibition%: from zone diameter, eqn (20)
How it was run: as §1

[3] = system: Salmonella enteric serovar typhi; assay: Kirby–Bauer agar disc diffusion; type: cell-based; conditions: for inhibition%: eqn (20)
How it was run: as §1

Aspergillus niger = assay: Kirby–Bauer agar disc diffusion; type: cell-based; conditions: for inhibition%: eqn (20)
How it was run: as §1

CT-DNA [4] = assay: DNA thermal denaturation by absorption; type: binding
CT-DNA [5] = assay: DNA binding by electronic absorption titration; conditions: Wolfe–Shimmer method; 298 K, pH 7.2
How it was run: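 UV-Vis titration at a fixed complex concentration of 100 μM in 5 mM Tris–HCl/50 mM NaCl, pH 7.2, 25 °C. CT-DNA varied 0–150 μM, with [DNA] expressed in base pairs. Kb (Wolfe–Shimmer) taken as the slope-to-intercept ratio of [DNA]/(εa−εf) vs [DNA].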

[6] = system: normal human dermal fibroblast (NHDF); assay: MTT assay on normal cells; type: cell-based; conditions: normal cell line; 50% cell death following 72 h exposure
How it was run: (§2)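 MTT viability: cells seeded at 1 × 10^5 per well and incubated 24 h at 37 °C, 5% CO2. Treated with test compound at 10–100 μg mL−1 (from DMSO). Medium removed, wells PBS-washed, RPMI-1640 plus MTT (5 mg mL−1 solution) added for 4 h at 37 °C. Formazan dissolved in DMSO, read at 570 nm. Triplicate wells; IC50 from % viability; cisplatin as reference.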

[7] = Superoxide scavenging assay; conditions: 240 µM, 590 nm
How it was run: (§3)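 Absorbance read at 517 nm (DPPH), 230 nm (hydroxyl), 590 nm (superoxide), 546 nm (nitric oxide) and 700 nm (FRAP). FRAP measures the rise in absorbance from Fe3+→Fe2+ reduction with ferricyanide. IC50 taken from % inhibition vs concentration plots.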

Shigella flexneri = assay: Kirby–Bauer agar disc diffusion; type: cell-based; conditions: for inhibition%: eqn (20)
How it was run: as §1

[8] = Ferric reducing antioxidant power; conditions: 240 µM, 700 nm
How it was run: as §3

[9] = Hydroxyl radical scavenging assay; conditions: 240 µM, 230 nm
How it was run: as §3

EB–DNA [10] = assay: Competitive binding
How it was run: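 EB displacement fluorescence titration: CT-DNA 100 μM with EB in 50 mM Tris–HCl/1 mM NaCl buffer (pH 7.2), test compound 0–120 μM. Emission at 610 nm. KSV and Kq from Stern–Volmer (τ0 = 10^−8 s); Kass and n from log(F0−F)/F vs log[Q]; KLB from 1/(F0−F) vs 1/[Q]; KSC and n from Scatchard. Kapp from KEB[EB] = Kapp[compound] at 50% EB-fluorescence loss (KEB = 10^7 M−1, EB 50 μM).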

liver cancer (HepG2) = assay: In vitro anticancer MTT assay; type: cell-based, human; conditions: 50% cell death following 72 h exposure
How it was run: as §2

Candida albicans = assay: Kirby–Bauer agar disc diffusion; type: cell-based; conditions: for inhibition%: eqn (20)
How it was run: as §1

Bacillus cereus = assay: Kirby–Bauer agar disc diffusion; type: cell-based; conditions: for inhibition%: eqn (20)
How it was run: as §1

Staphylococcus aureus = assay: Kirby–Bauer agar disc diffusion; type: cell-based; conditions: for inhibition%: eqn (20)
How it was run: as §1

Pseudomonas aeruginosa = assay: Kirby–Bauer agar disc diffusion; type: cell-based; conditions: for inhibition%: eqn (20)
How it was run: as §1

[11] = Nitric oxide scavenging assay; conditions: 240 µM, 546 nm
How it was run: as §3

[12] = system: Chromobacterium violaceum; assay: Kirby–Bauer agar disc diffusion; type: cell-based; conditions: for inhibition%: eqn (20)
How it was run: as §1

breast (MCF-7) = assay: In vitro anticancer MTT assay; type: cell-based, human; conditions: 50% cell death following 72 h exposure
How it was run: as §2

human lung cancer (A549) = assay: In vitro anticancer MTT assay; type: cell-based; conditions: 50% cell death following 72 h exposure
How it was run: as §2

[13] = biological target: bovine serum albumin (BSA) (Bos taurus, UniProt P02769); assay: BSA binding assay by absorption titration
bovine serum albumin (BSA), sequence (P02769 25-607): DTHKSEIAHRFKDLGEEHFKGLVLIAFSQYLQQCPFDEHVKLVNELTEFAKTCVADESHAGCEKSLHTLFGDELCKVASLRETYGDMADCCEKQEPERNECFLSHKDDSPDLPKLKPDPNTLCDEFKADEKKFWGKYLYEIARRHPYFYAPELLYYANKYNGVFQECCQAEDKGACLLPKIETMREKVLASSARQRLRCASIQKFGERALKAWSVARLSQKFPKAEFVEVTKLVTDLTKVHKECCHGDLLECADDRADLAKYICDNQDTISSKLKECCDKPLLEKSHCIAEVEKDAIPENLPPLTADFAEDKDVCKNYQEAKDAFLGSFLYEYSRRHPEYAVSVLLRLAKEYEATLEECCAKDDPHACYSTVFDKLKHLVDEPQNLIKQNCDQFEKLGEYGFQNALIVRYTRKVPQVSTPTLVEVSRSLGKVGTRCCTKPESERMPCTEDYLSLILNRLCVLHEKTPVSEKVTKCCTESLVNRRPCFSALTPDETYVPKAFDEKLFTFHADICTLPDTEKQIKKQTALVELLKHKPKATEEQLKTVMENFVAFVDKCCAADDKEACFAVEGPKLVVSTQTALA

[14] = DPPH radical scavenging assay; conditions: 240 µM, 517 nm
How it was run: as §3

[15] = B = (−)Salmonella enteric serovar typhi
[16] = C = (−)Chromobacterium violaceum

SMILES: CC[n+]1c(-c2ccccc2)c2cc(N)ccc2c2ccc(N)cc21 [EB, ethidium bromide]
- KEB (binding constant of EB to DNA) (EB–DNA [1]): 10^7 M^−1

SMILES: Oc1ccc(Br)cc1C=NCCN1CCOCC1 [HL, 2-(-(2-morpholinoethylimino)methyl)-4-bromophenol]
- diameter of clear zone inhibition (Mucor indicus; J = Mucor indicus, 20 μL of 100 μM per disc, control 6 mm): 17 mm
- inhibition% (Mucor indicus; J = Mucor indicus): 65%
- DNA cleavage efficacy (CT-DNA [2]): inactive
- diameter of clear zone inhibition (Escherichia coli; A = (−) Escherichia coli, 20 μL of 100 μM per disc, control (DMSO) = 6 mm): 14 mm
- inhibition% (Escherichia coli; A = (−) Escherichia coli): 57%
- diameter of clear zone inhibition ([3]; B = (−)Salmonella enteric serovar typhi, 20 μL of 100 μM per disc, control 6 mm): 12 mm
- inhibition% [3, 15]: 50%
- diameter of clear zone inhibition (Aspergillus niger; H = Aspergillus niger, 20 μL of 100 μM per disc, control 6 mm): 25 mm
- inhibition% (Aspergillus niger; H = Aspergillus niger): 76%
- Binding constant Kr at 298 K (CT-DNA [4]): 10038 M⁻¹
- Kb, WS method (intrinsic DNA binding constant) (CT-DNA [5]): 10000 M⁻¹
- IC50 NHDF [6]: 66.72 µg/mL (≈ 213 µM)
- % Inhibition, superoxide [7]: 50.62%
- diameter of clear zone inhibition (Shigella flexneri; E = (−)Shigella flexneri, 20 μL of 100 μM per disc, control 6 mm): 17 mm
- inhibition% (Shigella flexneri; E = (−)Shigella flexneri): 65%
- % Inhibition, ferric reducing power [8]: 54.29%
- % Inhibition, hydroxyl radical [9]: 51.78%
- KLB (Lineweaver–Burk binding constant) (EB–DNA [10]): 1498 M⁻¹
- KSV (Stern–Volmer binding constant), Method-I (EB–DNA [10]): 4658 M⁻¹
- Kass (association binding constant), Stern–Volmer Method-II (EB–DNA [10]): 1924 M⁻¹
- Apparent binding constant Kapp (EB–DNA [10]; KEB[EB] = Kapp[compound], 50% reduction of EB fluorescence): 269932 M⁻¹
- KSC (Scatchard binding constant) (EB–DNA [10]; Scatchard analysis): 10942 M⁻¹
- IC50 HepG2 (liver cancer (HepG2)): 27.48 µg/mL (≈ 87.7 µM)
- diameter of clear zone inhibition (Candida albicans; I = Candida albicans, 20 μL of 100 μM per disc, control 6 mm): 12 mm
- inhibition% (Candida albicans; I = Candida albicans): 50%
- diameter of clear zone inhibition (Bacillus cereus; G = (+)Bacillus cereus, 20 μL of 100 μM per disc, control 6 mm): 10 mm
- inhibition% (Bacillus cereus; G = (+)Bacillus cereus): 40%
- diameter of clear zone inhibition (Staphylococcus aureus; F = (+)Staphylococcus aureus, 20 μL of 100 μM per disc, control 6 mm): 10 mm
- inhibition% (Staphylococcus aureus; F = (+)Staphylococcus aureus): 40%
- diameter of clear zone inhibition (Pseudomonas aeruginosa; D = (−)Pseudomonas aeruginosa, 20 μL of 100 μM per disc, control 6 mm): 12 mm
- inhibition% (Pseudomonas aeruginosa; D = (−)Pseudomonas aeruginosa): 50%
- % Inhibition, nitric oxide [11]: 50.20%
- diameter of clear zone inhibition ([12]; C = (−)Chromobacterium violaceum, 20 μL of 100 μM per disc, control 6 mm): 12 mm
- inhibition% [12, 16]: 50%
- IC50 MCF-7 (breast (MCF-7)): 26.67 µg/mL (≈ 85.2 µM)
- IC50 A549 (human lung cancer (A549)): 31.74 µg/mL (≈ 101 µM)
- Chromism (%H), hyperchromism ([13]; BSA absorption, pH 7.2, 25 °C): 34.27%
- Δλ (nm), bound vs free ([13]; blue-shift of BSA band, pH 7.2, 25 °C): 02 nm
- Gibb's free energy change ([13]; from Kapp): -23.41 kJ/mol
- % Inhibition, DPPH [14]: 50.64%

SMILES: CC(=O)N1CCN(c2ccc(OCC3COC(Cn4ccnc4)(c4ccc(Cl)cc4Cl)O3)cc2)CC1 (stereo not shown) [Ketokonazole, ketokonazole]
- inhibition% (Mucor indicus; J = Mucor indicus): 67%
- zone of inhibition at 100 µM (Mucor indicus; Mucor indicus, read-out: diameter of clear zone inhibition): 18 mm
- zone of inhibition at 100 µM (Aspergillus niger; Aspergillus niger, read-out: diameter of clear zone inhibition): 16 mm
- inhibition% (Aspergillus niger; H = Aspergillus niger): 63%
- zone of inhibition at 100 µM (Candida albicans; Candida albicans, read-out: diameter of clear zone inhibition): 18 mm
- inhibition% (Candida albicans; I = Candida albicans): 67%

SMILES: [H]/N=C(/N)N[C@H]1[C@H](O)[C@@H](O)[C@H](O[C@@H]2O[C@@H](C)[C@](O)(C=O)[C@H]2O[C@@H]2O[C@@H](CO)[C@H](O)[C@@H](O)[C@@H]2NC)[C@@H](N/C(N)=N\[H])[C@@H]1O [Streptomycin, streptomycin]
- inhibition% (Escherichia coli; A = (−) Escherichia coli): 75%
- zone of inhibition at 100 µM (Escherichia coli; Escherichia coli, read-out: diameter of clear zone inhibition): 24 mm
- inhibition% [3, 15]: 77%
- zone of inhibition at 100 µM ([3]; Salmonella, TYPHI, read-out: diameter of clear zone inhibition): 26 mm
- inhibition% (Shigella flexneri; E = (−)Shigella flexneri): 76%
- zone of inhibition at 100 µM (Shigella flexneri; Shigella flexneri, read-out: diameter of clear zone inhibition): 25 mm
- zone of inhibition at 100 µM (Bacillus cereus; Bacillus cereus, read-out: diameter of clear zone inhibition): 21 mm
- inhibition% (Bacillus cereus; G = (+)Bacillus cereus): 71%
- inhibition% (Staphylococcus aureus; F = (+)Staphylococcus aureus): 71%
- zone of inhibition at 100 µM (Staphylococcus aureus; Staphylococcus aureus, read-out: diameter of clear zone inhibition): 21 mm
- inhibition% (Pseudomonas aeruginosa; D = (−)Pseudomonas aeruginosa): 71%
- zone of inhibition at 100 µM (Pseudomonas aeruginosa; Pseudomonas aeruginosa, read-out: diameter of clear zone inhibition): 21 mm
- inhibition% [12, 16]: 75%
- zone of inhibition at 100 µM ([12]; Chromobacterium violaceum, read-out: diameter of clear zone inhibition): 24 mm
